This is an account of results in ChEMBL document CHEMBL1125826, “Synthesis and biological activity of 5-amino- and 5-hydroxyquinolones, and the overwhelming influence of the remote N1-substituent in determining the structure-activity relationship” (1991).

In brackets after ≈: the same amount, converted by molar mass.

Common to all, as to type: functional
In assay [1] the test system is Enterococcus faecalis. Nature of the assay: Antibacterial activity was determined against gram positive organism, Streptococcus faecalis MGH-2. To be noted: Enterococcus faecalis; read-out: MIC. Summed up:
(§1)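 MIC (µg/mL) by standard microtitration against a panel of 10 Gram-positive and Gram-negative organisms; values averaged from multiple experiments.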

Assay [2] relates to Staphylococcus aureus. Nature of the assay: Antibacterial activity was determined against gram positive organism, Staphylococcus aureus UC76. Put shortly: as §1
The test system of assay [3] is Streptococcus pyogenes. Nature of the assay: Antibacterial activity was determined against gram positive organism, Streptococcus pyogenes C203. To be noted: Streptococcus pyogenes; read-out: MIC. Put shortly: as §1
The subject of assay [4] is Staphylococcus aureus. Nature of the assay: Antibacterial activity was determined against gram positive organism, Staphylococcus aureus H228. To be noted: Staphylococcus aureus; read-out: MIC. Summed up:
as §1

Assay [5] concerns Streptococcus pneumoniae. Nature of the assay: Antibacterial activity was determined against gram positive organism, Streptococcus pneumoniae SV-1. The note with it: Streptococcus pneumoniae; read-out: MIC. Summed up:
as §1

Assay [6] concerns Pseudomonas aeruginosa. Nature of the assay: Antibacterial activity was determined against gram negative organism, Pseudomonas aeruginosa UI-18. The note with it: Pseudomonas aeruginosa; read-out: MIC. Put shortly: as §1
Assay [7] deals with DNA gyrase (Escherichia coli) (UniProt P0AES6+P0AES4). Nature of the assay: Minimum inhibitory concentration against Escherichia coli DNA-gyrase in supercoiling assay.
Assay [8] has as its system Bacteria. Nature of the assay: MIC ratio measured as the mean MICs of gram-negative bacteria. Put shortly:
(§2)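 Geometric mean of the microtitration MICs (µg/mL) over the Gram-negative organisms, and separately over the Gram-positive organisms, of the 10-strain panel; individual MICs averaged from multiple experiments.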

For assay [9], the system named is Klebsiella pneumoniae. Nature of the assay: Antibacterial activity was determined against gram negative organism, Klebsiella pneumoniae MGH-2. The note with it: Klebsiella pneumoniae; read-out: MIC. Put shortly:
as §1

Assay [10] deals with Bacteria. Nature of the assay: Antibacterial activity was determined against gram negative organism, Providencia rettgeri. M1771. To be noted: Bacteria; read-out: MIC. Put shortly:
as §1

In assay [11] the test system is Bacteria. Nature of the assay: MIC ratio measured as the mean MICs of gram-positive bacteria. Put shortly:
as §2

For assay [12], the system named is Escherichia coli. Nature of the assay: Antibacterial activity was determined against gram negative organism, Escherichia coli vogel. The note with it: Escherichia coli; read-out: MIC. Put shortly: as §1
In assay [13] the test system is Enterobacter cloacae. Nature of the assay: Antibacterial activity was determined against gram negative organism, Enterobacter cloacae MA2646. To be noted: Enterobacter cloacae; read-out: MIC.
Where [14] appears, read: Staphylococcus aureus, read-out: MIC.

For the compound `CCn1cc(C(=O)O)c(=O)c2c(O)c(F)c(N3CCC(N)C3)c(F)c21` (centres undefined), the MIC is 3.1 µg/mL (≈ 8.77 µM) in assay [1]; 0.2 µg/mL (≈ 0.566 µM) in assay [2] (setting [14]); 1.6 µg/mL (≈ 4.53 µM) in [3]; 1.6 µg/mL (≈ 4.53 µM) in assay [4]; 1.6 µg/mL (≈ 4.53 µM) in assay [5]; 0.8 µg/mL (≈ 2.26 µM) in [6]. For the same compound, the MIC stood at 2.5 µg/mL (≈ 7.08 µM) in assay [7]; 0.4 µg/mL (≈ 1.13 µM) in [9]; 0.4 µg/mL (≈ 1.13 µM) in [10]; 0.2 µg/mL (≈ 0.566 µM) in assay [12]; 0.2 µg/mL (≈ 0.566 µM) in assay [13]. In addition, the Geometric mean MIC over Gram-negative bacteria (µg/mL) in [8] turned out to be 0.35. Besides, the “Geometric mean MIC over Gram-positive bacteria (µg/mL)” value in assay [11] is recorded as 1.2.
Turning to `CCn1cc(C(=O)O)c(=O)c2c(N)c(F)c(N3CC(C)NC(C)C3)c(F)c21` (centres undefined), the MIC in [1] was determined as 6.3 µg/mL (≈ 16.6 µM); in [2] (setting [14]), 0.8 µg/mL (≈ 2.1 µM); in assay [3] it was 25 µg/mL (≈ 65.7 µM); in assay [4], 1.6 µg/mL (≈ 4.21 µM); in assay [5] it was 12.5 µg/mL (≈ 32.9 µM); in assay [6], 12.5 µg/mL (≈ 32.9 µM). Also, the MIC in assay [7] is 7.5 µg/mL (≈ 19.7 µM); in [9], 0.8 µg/mL (≈ 2.1 µM); in [10], 3.1 µg/mL (≈ 8.15 µM); in assay [12], 0.4 µg/mL (≈ 1.05 µM); in assay [13], 0.8 µg/mL (≈ 2.1 µM). Besides, the Geometric mean MIC over Gram-negative bacteria (µg/mL) in assay [8] was found to be 1.58. For the same compound, the “Geometric mean MIC over Gram-positive bacteria (µg/mL)” value in assay [11] is 4.79.
With `CCNCC1CCN(c2c(F)c(N)c3c(=O)c(C(=O)O)cn(CC)c3c2F)C1` (centres undefined), the MIC is 0.2 µg/mL (≈ 0.507 µM) in [1]; 0.1 µg/mL (≈ 0.254 µM) in assay [2] (setting [14]); 0.2 µg/mL (≈ 0.507 µM) in assay [3]; 0.2 µg/mL (≈ 0.507 µM) in [4]; 0.2 µg/mL (≈ 0.507 µM) in assay [5]; 6.3 µg/mL (≈ 16 µM) in [6]. The MIC in assay [7] was 3.8 µg/mL (≈ 9.63 µM); in assay [9], 1.6 µg/mL (≈ 4.06 µM); in assay [10], 1.6 µg/mL (≈ 4.06 µM); in [12] it was 0.2 µg/mL (≈ 0.507 µM); in [13], 0.4 µg/mL (≈ 1.01 µM). In [8], the Geometric mean MIC over Gram-negative bacteria (µg/mL) amounted to 1.05. Besides, the “Geometric mean MIC over Gram-positive bacteria (µg/mL)” value in assay [11] worked out at 0.17.
As to `CCn1cc(C(=O)O)c(=O)c2c(N)c(F)c(N3CCNCC3)cc21`, the MIC in assay [1] stood at 0.2 µg/mL (≈ 0.598 µM); in assay [2] (setting [14]), 0.05 µg/mL (≈ 0.15 µM); in assay [3] it was 0.05 µg/mL (≈ 0.15 µM); in assay [4], 0.4 µg/mL (≈ 1.2 µM); in [5], 0.1 µg/mL (≈ 0.299 µM); in assay [6], 3.1 µg/mL (≈ 9.27 µM). Moreover, the MIC amounted to 2.5 µg/mL (≈ 7.48 µM) in [7]; 0.4 µg/mL (≈ 1.2 µM) in assay [9]; 1.6 µg/mL (≈ 4.79 µM) in [10]; 0.2 µg/mL (≈ 0.598 µM) in [12]; 0.2 µg/mL (≈ 0.598 µM) in assay [13]. For the same compound, the Geometric mean MIC over Gram-negative bacteria (µg/mL) in [8] was determined as 0.6. Also, in [11], the “Geometric mean MIC over Gram-positive bacteria (µg/mL)” value stood at 0.11.
As to `CC1CN(c2cc3c(cc2F)c(=O)c(C(=O)O)cn3-c2ccc(F)cc2F)CCN1` (centres undefined) [TEMAFLOXACIN], the MIC in assay [1] is 0.2 µg/mL (≈ 0.479 µM); in assay [2], 0.025 µg/mL (≈ 0.0599 µM); in assay [3] it was 0.1 µg/mL (≈ 0.24 µM); in assay [4], 0.1 µg/mL (≈ 0.24 µM); in [5], 0.1 µg/mL (≈ 0.24 µM); in assay [6], 1.6 µg/mL (≈ 3.83 µM). For the same compound, the MIC in assay [7] was found to be 0.75 µg/mL (≈ 1.8 µM); in assay [9] it was 0.1 µg/mL (≈ 0.24 µM); in assay [10], 0.2 µg/mL (≈ 0.479 µM); in assay [12], 0.05 µg/mL (≈ 0.12 µM); in assay [13], 0.05 µg/mL (≈ 0.12 µM). In addition, the Geometric mean MIC over Gram-negative bacteria (µg/mL) in assay [8] was 0.15. Further, in assay [11], the “Geometric mean MIC over Gram-positive bacteria (µg/mL)” value came out at 0.087.
In the case of `CCn1cc(C(=O)O)c(=O)c2cc(F)c(N3CC(C)NC(C)C3)cc21` (centres undefined), the MIC was determined as 1.6 µg/mL (≈ 4.61 µM) in assay [1]; 0.4 µg/mL (≈ 1.15 µM) in assay [2]; 1.6 µg/mL (≈ 4.61 µM) in assay [3]; 1.6 µg/mL (≈ 4.61 µM) in [4]; 1.6 µg/mL (≈ 4.61 µM) in assay [5]; 6.3 µg/mL (≈ 18.1 µM) in assay [6]. For the same compound, the MIC in assay [7] turned out to be 2.5 µg/mL (≈ 7.2 µM); in [9] it was 0.4 µg/mL (≈ 1.15 µM); in [10], 0.8 µg/mL (≈ 2.3 µM); in assay [12], 0.2 µg/mL (≈ 0.576 µM); in [13] it was 0.2 µg/mL (≈ 0.576 µM). For the same compound, the Geometric mean MIC over Gram-negative bacteria (µg/mL) in assay [8] amounted to 0.6. The “Geometric mean MIC over Gram-positive bacteria (µg/mL)” value in assay [11] is reported as 1.21.
For `O=C(O)c1cn(C2CC2)c2c(F)c(N3CCNCC3)c(F)c(O)c2c1=O`, the MIC in [1] is 1.6 µg/mL (≈ 4.38 µM); in [2] (setting [14]) it was 0.2 µg/mL (≈ 0.547 µM); in [3], 1.6 µg/mL (≈ 4.38 µM); in assay [4] it was 1.6 µg/mL (≈ 4.38 µM); in [5], 1.6 µg/mL (≈ 4.38 µM); in assay [6], 0.8 µg/mL (≈ 2.19 µM). Also, the MIC was 0.5 µg/mL (≈ 1.37 µM) in [7]; 0.2 µg/mL (≈ 0.547 µM) in assay [9]; 0.2 µg/mL (≈ 0.547 µM) in assay [10]; 0.05 µg/mL (≈ 0.137 µM) in assay [12]; 0.1 µg/mL (≈ 0.274 µM) in [13]. The Geometric mean MIC over Gram-negative bacteria (µg/mL) in assay [8] stood at 0.17. In addition, the “Geometric mean MIC over Gram-positive bacteria (µg/mL)” value in assay [11] amounted to 1.06.
`CCNCC1CCN(c2c(F)cc3c(=O)c(C(=O)O)cn(CC)c3c2F)C1` (centres undefined) [MERAFLOXACIN]: the MIC in assay [1] is 0.1 µg/mL (≈ 0.264 µM); in [2], 0.05 µg/mL (≈ 0.132 µM); in assay [3] it was 0.1 µg/mL (≈ 0.264 µM); in [4], 0.1 µg/mL (≈ 0.264 µM); in [5], 0.1 µg/mL (≈ 0.264 µM); in assay [6], 1.6 µg/mL (≈ 4.22 µM). The MIC in assay [7] was found to be 2.5 µg/mL (≈ 6.59 µM); in [9], 0.2 µg/mL (≈ 0.527 µM); in assay [10], 0.4 µg/mL (≈ 1.05 µM); in [12], 0.1 µg/mL (≈ 0.264 µM); in assay [13], 0.1 µg/mL (≈ 0.264 µM). Also, the Geometric mean MIC over Gram-negative bacteria (µg/mL) in [8] came to 0.26. Also, the Ratio in [11] stood at 0.087.
